Most compounds without a hit are left out; they make up all but 3.5% or so of the library.
rRNA inh HTS: inhibitors of bacterial rRNA selective over humanized ribosomes | E. coli WT GFP vs humanized-ribosome RFP mutants, fluorescence, 24 h; active compounds read low; DMSO median 0, no signal -100 | GFP signal change (wild-type ribosome), % (test concentration not listed) | 350,000 compounds, 1.6% hits;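 active = significant combined selectivity score with lowered wild-type GFP, culture density cut under 30%, mutant RFP and density less affected; inactive = any of these conditions unmet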
Env fusion inh: blocks HIV Env-driven cell-cell fusion. AID 651610. HeLa-JRFL Env/CEM21 cell fusion, luciferase. 360,000 compounds, 1.1% hits. inhibition, % at 12.3 µM;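 active = mean replicate inhibition score of at least 50 and every replicate individually at or above 50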
Cneo AK release: causes C. neoformans cell lysis; adenylate kinase release luminescence, 4 h; normalised: neutral wells 0, clomiphene wells 100; lysis activity, % at 15 µM; 360,000 compounds, 0.2% hits; AID 651654;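 active = mean lysis activity across replicates of at least 80%, whatever share of replicates individually reach that level; inactive = mean lysis activity below 80%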
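Schedule: static 4 h at 37 °C with compound, 1 h detection; system: C. neoformans cells; benchmarks: Clomiphene as positive control; buffer or medium: fresh YPD medium; measure: luminescence rise reflecting yeast cell lysis; measured by: luminescent adenylate kinase detection reagent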
FGF22 binding: FGF22 (human) thermal shift binding. Q9HCT0. recombinant FGF22 thermal shift, SYPRO orange fluorescence; percent of sucrose octasulfate shift, DMSO zero. activity (Tm shift, normalised), % at 9.99 µM. 340,000 compounds, 1.5% hits. AID 651658;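 active = mean Tm shift, scaled 0 neutral to 100 positive control, at about 1.3% or above, every replicate too, limit read from the data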
PGC1a acetyl inh: lowers PGC1a acetylation signal in U2OS cells; AlphaScreen anti-acetyl-lysine; with virally co-expressed GCN5 acetyltransferase; inhibition, % at 15.6 µM; 350,000 compounds, 0.17% hits; AID 651687;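 active = every replicate shows inhibition of at least 40%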
ERAP1 HTS inh: ERAP1 (human) enzyme inhibition; inhibition, % at 10.7 µM; recombinant ERAP1, Leu-AMC fluorescence, 60 min; Q9NZ08; AID 652197; 340,000 compounds, 0.15% hits;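 active = mean replicate inhibition of at least 30%, or all replicates individually reaching that 30% level; inactive = mean below 30% and not every replicate reaching it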
Target sequence (Q9NZ08 whole entry, looked up): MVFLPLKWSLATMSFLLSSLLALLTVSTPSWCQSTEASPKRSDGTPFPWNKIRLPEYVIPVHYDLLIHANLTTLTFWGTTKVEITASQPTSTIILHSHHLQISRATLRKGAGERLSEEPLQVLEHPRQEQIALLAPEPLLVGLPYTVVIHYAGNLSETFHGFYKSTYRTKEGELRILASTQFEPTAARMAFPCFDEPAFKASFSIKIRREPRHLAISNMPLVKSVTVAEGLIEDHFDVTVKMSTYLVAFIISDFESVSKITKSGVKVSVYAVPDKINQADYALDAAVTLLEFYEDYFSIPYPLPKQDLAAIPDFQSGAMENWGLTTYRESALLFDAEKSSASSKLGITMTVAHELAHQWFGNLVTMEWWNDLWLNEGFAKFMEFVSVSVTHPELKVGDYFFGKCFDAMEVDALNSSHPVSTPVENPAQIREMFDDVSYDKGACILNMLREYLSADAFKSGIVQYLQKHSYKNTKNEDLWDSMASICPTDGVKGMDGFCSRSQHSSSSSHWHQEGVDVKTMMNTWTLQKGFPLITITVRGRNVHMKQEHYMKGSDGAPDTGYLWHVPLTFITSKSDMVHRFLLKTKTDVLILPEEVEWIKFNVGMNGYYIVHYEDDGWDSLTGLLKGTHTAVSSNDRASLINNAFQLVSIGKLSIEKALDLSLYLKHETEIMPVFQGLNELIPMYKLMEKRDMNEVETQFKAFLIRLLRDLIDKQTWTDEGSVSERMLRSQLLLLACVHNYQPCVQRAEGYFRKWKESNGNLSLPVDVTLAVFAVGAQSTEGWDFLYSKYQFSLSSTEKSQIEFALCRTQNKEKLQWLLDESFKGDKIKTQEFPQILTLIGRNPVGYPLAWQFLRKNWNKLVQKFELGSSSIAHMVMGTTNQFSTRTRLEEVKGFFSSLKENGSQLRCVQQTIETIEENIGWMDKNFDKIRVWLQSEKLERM
Large screens that a line does not name were inactive; [ ] = dose if it differs, or a comment.

Cc1noc(C)c1S(=O)(=O)N(C)C[C@@H]1OCCCC[C@H](C)Oc2ccc(NC(=O)C3CCCCC3)cc2C(=O)N([C@@H](C)CO)C[C@@H]1C	none
COc1ccccc1C(=O)Nc1ccc2c(c1)nc1n2CCN(C2CCCCC2)C1	rRNA inh HTS -18
COC(=O)C1=C(N)Oc2cc(N(C)C)ccc2C1c1ccccc1OC (stereo not given)	Env fusion inh 61 (no result: rRNA inh HTS, FGF22 binding, PGC1a acetyl inh, ERAP1 HTS inh)
COc1cc(OC)nc(Nc2nc(C(N)COCc3ccccc3)cs2)n1 (stereo not given)	Env fusion inh 97
Cc1cccc2c1NC(=O)C2=Nc1ccc(Cl)cc1	rRNA inh HTS -19
CCCc1nnc(NC(=O)CCC(=O)N2CCN(c3ccccn3)CC2)s1	none (no result: rRNA inh HTS, FGF22 binding, ERAP1 HTS inh)
CC1(C#CC[N+]2(C)CCCCC2)CCC2C(O1)c1ccccc1OC2(C)C (stereo not given)	FGF22 binding 43.6
COCCNC(=O)CCSCc1ccccc1F	none (no result: rRNA inh HTS, Env fusion inh, FGF22 binding, ERAP1 HTS inh)
Cc1ccc(NC(=O)[C@@H]2CCCN2S(=O)(=O)c2ccccc2F)cc1S(=O)(=O)N1CCOCC1	none (no result: rRNA inh HTS, Cneo AK release, FGF22 binding, PGC1a acetyl inh, ERAP1 HTS inh)
Cc1cccc(-c2ncc(CN3CCN(CC(C)C)C(CCO)C3)cn2)c1 (stereo not given)	FGF22 binding 43 (no result: rRNA inh HTS)
NC(=O)CNc1n[nH]c(=S)[nH]c1=O	FGF22 binding 43 (no result: rRNA inh HTS, Cneo AK release, PGC1a acetyl inh)
O=C(/C=C/c1cccc([N+](=O)[O-])c1)NCCSCc1ccc(Cl)cc1	rRNA inh HTS -20.4 (no result: Cneo AK release, PGC1a acetyl inh)
CCN(c1ccccc1)S(=O)(=O)c1ccc(Cl)nc1	none (no result: Cneo AK release)
O=C(N/N=C/c1ccccc1)C(=O)N/N=C/c1ccccc1	none (no result: PGC1a acetyl inh)
CO[C@H](CN(C)Cc1nccs1)[C@@H](C)CN([C@H](C)CO)S(=O)(=O)c1ccc(C)cc1	none (no result: Env fusion inh)
CN1c2ccccc2N(C)C1c1ccc2c(c1)OCO2	Env fusion inh 63 (no result: rRNA inh HTS, FGF22 binding, PGC1a acetyl inh, ERAP1 HTS inh)
O=C(COc1ccc(S(=O)(=O)N2CCCC2)cc1)NCCC1=CCCCC1	rRNA inh HTS -20 (no result: Env fusion inh)
C[C@H](NC(=O)C[C@@H]1CC[C@@H]2[C@H](COC[C@@H](O)CN2C(=O)Nc2cccc(F)c2)O1)c1ccccc1	Cneo AK release 90 (no result: Env fusion inh)
C[n+]1cccc(C(=O)NNC(=O)C23CC4CC(CC(C4)C2)C3)c1	ERAP1 HTS inh 109 (no result: Cneo AK release)
COc1ccccc1NC(=O)CN1CCN(CC(=O)Nc2cc(NC(C)=O)ccc2OC)CC1	none (no result: rRNA inh HTS, Env fusion inh, FGF22 binding, ERAP1 HTS inh)
Cc1ccc(S(=O)(=O)c2nc(-c3ccco3)oc2NCC2CCCO2)cc1 (stereo not given)	none (no result: rRNA inh HTS, Cneo AK release, FGF22 binding, PGC1a acetyl inh, ERAP1 HTS inh)
CCN(CC(=O)Nc1c(F)cccc1F)C(=O)C1CCN(S(=O)(=O)c2ccccc2C(=O)OC)CC1	none
O=C(Nc1cccc(-c2cn3ccccc3n2)c1)c1cccc(Cl)c1	none (no result: rRNA inh HTS, Env fusion inh, Cneo AK release, FGF22 binding, ERAP1 HTS inh)
COc1ccccc1/C=C/C(=O)NCC(=O)N/N=C/c1ccccc1	none (no result: Cneo AK release, PGC1a acetyl inh)
CCC(=O)Nc1cccc(NC(=S)NC(=O)c2ccc(Cl)cc2Cl)c1	none (no result: rRNA inh HTS, Cneo AK release, FGF22 binding, PGC1a acetyl inh, ERAP1 HTS inh)
CCNC(=O)C1(C)CCCN(C(=O)c2cc3ccccc3s2)C1 (stereo not given)	none
O=C(N[C@@H]1CC[C@H](CCn2cc(Cc3ccccc3)nn2)O[C@H]1CO)c1cnccn1	none
Cc1ccc(CNC(=O)CSc2nc3ccsc3c(=O)n2Cc2ccccn2)cc1	Env fusion inh inconclusive
Cc1cccc(NC(=O)/C(C#N)=C\c2cc(C)n(-c3ccc(C(=O)O)cc3)c2C)c1	rRNA inh HTS -28 (no result: Cneo AK release, PGC1a acetyl inh)
Cc1noc(C)c1NC(=O)N(C)C[C@H]1OCCCC[C@H](C)Oc2ccc(NC(=O)NC3CCCCC3)cc2C(=O)N([C@H](C)CO)C[C@@H]1C	none
CCOC(=O)Cc1csc(NS(=O)(=O)c2ccc3c4c(cccc24)C(=O)N3CC)n1	none (no result: rRNA inh HTS, Env fusion inh, FGF22 binding, ERAP1 HTS inh)
Cc1ccc(S(=O)(=O)N2CCCCC2)cc1C(=O)NCCC1=CCCCC1	Env fusion inh 73 (no result: Cneo AK release, PGC1a acetyl inh)
CCOC(=O)CSc1ncnc2c1sc1nc(N3CCOCC3)c3c(c12)CCCC3	none (no result: rRNA inh HTS, Env fusion inh, FGF22 binding, ERAP1 HTS inh)
CNS(=O)(=O)c1ccc(NC(=S)Nc2ccc3c(c2)OCO3)cc1	FGF22 binding 43 (no result: Cneo AK release)
O=C1CSC(c2ccccn2)N1c1ccc2ccccc2c1 (stereo not given)	none (no result: rRNA inh HTS, Cneo AK release, FGF22 binding, PGC1a acetyl inh, ERAP1 HTS inh)
COC(=O)C[C@H](NC(=O)Cn1cnc2c(OCc3ccccc3)ncnc21)C(=O)OC	none
Cn1nc(C(F)(F)F)c(-c2cccc(C(F)(F)F)c2)c1NC(=O)c1cccnc1	none (no result: ERAP1 HTS inh)
